Values joined by “and” are separate entries in the source; they are usually repeats but may differ in a detail not shown here. Equal values may be shown once.
Experiments:
Rattus norvegicus [1] = experiment: Compound was tested in vivo for antiinflammatory activity against chronic adjuvant arthritic rat by prophylactic inhibition 1 degree paw after peroral administration of 36 mg/kg of dose; settings: po
Rattus norvegicus [2] = experiment: Tested in vivo for antiinflammatory activity against chronic adjuvant arthritic rat by prophylactic inhibition 1 degree paw after peroral administration of 9 mg/kg of dose; assay type: functional; settings: route oral
Summary of the method: (§1)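 Prophylactic regimen, rats. Adjuvant is heat-killed Mycobacterium tuberculosis ground to a fine powder in paraffin oil (6 mg/mL); 0.1 mL is injected into the left hind paw. Oral drug is given 1 h before adjuvant challenge, then for 21 consecutive days; controls receive methyl cellulose. Left (1°) and right (2°) hind paw volumes are measured by plethysmograph.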

Rattus norvegicus [3] = experiment: Compound was tested in vivo against chronic adjuvant arthritic rat by prophylactic inhibition 2 degree paw. Relative potency with respect to (8-Benzyl-5-hydroxy-1,3-dimethyl-6-propyl-1H,8H-1,3,4b,8,9-pentaaza-fluorene-2,4,7-trione); assay type: functional
Rattus norvegicus [4] = experiment: Compound was tested in vivo for antiinflammatory activity against chronic adjuvant arthritic rat by prophylactic inhibition 2 degree paw after peroral administration of 18 mg/kg of dose; settings: po
Rattus norvegicus [5] = experiment: Tested in vivo for antiinflammatory activity against chronic adjuvant arthritic rat by prophylactic inhibition 2 degree paw after peroral administration of 9 mg/kg of dose; assay type: functional; settings: route oral
Summary of the method: as §1

Rattus norvegicus [6] = experiment: In vivo antiinflammatory activity against rats by RPAR(reverse passive Arthus reaction) synovitis method; assay type: functional; set-up: concentration or dose not given beside the values
Summary of the method: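 Lewis rats, oral drug or placebo 1 h before iv BSA (2.28 mg in saline), then intraarticular rabbit anti-BSA (0.54 mg) into one knee and saline into the other, under light anesthesia. Second oral dose at 3 h; the total of both doses is the calculated dose. About 17 h after induction, subpatellar tissue with synovium is excised and weighed. Response is antibody-minus-saline knee weight, tested by analysis of variance.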

Rattus norvegicus [7] = experiment: Compound was tested in vivo for antiinflammatory activity against chronic adjuvant arthritic rat by prophylactic inhibition 2 degree paw after peroral administration of 36 mg/kg of dose; settings: po
Rattus norvegicus [8] = experiment: Antiinflammatory activity against collagen II arthritis in rats, activity % inhibition in noninjected paw edema; assay type: functional; set-up: concentration or dose not given beside the values
Summary of the method: (§2)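 Rats immunised with bovine articular-cartilage type II collagen (dissolved in 0.01 M AcOH for 24 h at 4 °C, dialysed against saline) mixed in equal volume with incomplete Freund's adjuvant. Paws were examined weekly for 7 weeks. An animal counted as arthritic at Δ paw volume ≥8.0 (injected paw) or ≥4.0 (noninjected paw). Bone lesions were scored on lateral-projection foot radiographs. 16 rats/group.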

[9] = molecular target: T1, Polyunsaturated fatty acid 5-lipoxygenase (Rattus norvegicus) (UniProt P12527); experiment: In vitro inhibitory activity against Lipoxygenase in rat neutrophils at a dose of 50 uM
T1 sequence (whole entry): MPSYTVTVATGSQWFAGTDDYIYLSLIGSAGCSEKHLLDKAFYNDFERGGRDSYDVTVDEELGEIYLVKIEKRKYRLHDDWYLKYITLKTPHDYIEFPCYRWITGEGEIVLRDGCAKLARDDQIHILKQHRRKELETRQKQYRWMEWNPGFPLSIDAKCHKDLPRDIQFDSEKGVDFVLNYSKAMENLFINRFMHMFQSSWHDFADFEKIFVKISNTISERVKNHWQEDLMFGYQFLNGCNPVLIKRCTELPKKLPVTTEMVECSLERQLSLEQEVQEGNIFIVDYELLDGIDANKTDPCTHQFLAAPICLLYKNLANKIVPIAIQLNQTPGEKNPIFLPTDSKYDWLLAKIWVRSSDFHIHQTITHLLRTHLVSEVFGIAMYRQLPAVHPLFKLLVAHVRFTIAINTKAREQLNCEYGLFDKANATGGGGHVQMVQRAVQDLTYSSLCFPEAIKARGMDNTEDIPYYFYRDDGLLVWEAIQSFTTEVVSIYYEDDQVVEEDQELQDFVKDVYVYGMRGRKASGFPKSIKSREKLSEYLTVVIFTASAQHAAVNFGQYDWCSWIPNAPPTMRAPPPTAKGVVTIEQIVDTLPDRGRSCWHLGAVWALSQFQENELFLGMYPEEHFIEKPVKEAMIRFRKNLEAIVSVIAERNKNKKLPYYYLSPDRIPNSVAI
Summary of the method: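 Neutrophils come from the 4 h pleural exudate of male Wistar-Lewis rats given iv BSA plus intrapleural rabbit anti-BSA IgG. Cells are washed, red cells lysed with NH4Cl, and resuspended at about 5×10^6 cells/0.1 mL in Tris pH 7.4 with NaCl and 1 mM CaCl2. Cells are preincubated with compound 4 min at room temperature.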

Rattus norvegicus [10] = experiment: Compound was tested in vivo for antiinflammatory activity against chronic adjuvant arthritic rat by prophylactic inhibition 1 degree paw after peroral administration of 36 mg/kg of dose; assay type: functional
Rattus norvegicus [11] = experiment: Antiinflammatory activity on the development of collagen II arthritis in rats, measured based on animals positive for arthritis by the presence of paw edema; assay type: functional
Summary of the method: as §2

Rattus norvegicus [12] = experiment: Compound was tested in vivo for antiinflammatory activity against chronic adjuvant arthritic rat by therapeutic inhibition 1 degree paw after peroral administration of 36 mg/kg of dose; settings: route oral
Rattus norvegicus [13] = experiment: Antiinflammatory activity against collagen II arthritis in rats, activity% inhibition in injected paw edema; assay type: functional; set-up: concentration or dose not given beside the values
Summary of the method: as §2

Rattus norvegicus [14] = species on record: Rattus norvegicus; experiment: Antiinflammatory activity on the development of collagen II arthritis in rats, measured based on animals positive for arthritis by the presence of bone lesions; assay type: functional
Summary of the method: as §2

Rattus norvegicus [15] = experiment: Compound was tested in vivo for antiinflammatory activity against chronic adjuvant arthritic rat by therapeutic inhibition 2 degree paw after peroral administration of 9 mg/kg of dose; assay type: functional; settings: route oral
Rattus norvegicus [16] = experiment: Compound was tested in vivo for antiinflammatory activity against chronic adjuvant arthritic rat by prophylactic inhibition 2 degree paw after peroral administration of 18 mg/kg of dose; assay type: functional; settings: route oral
Summary of the method: (§3)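 Prophylactic adjuvant arthritis: heat-killed Mycobacterium tuberculosis powder in paraffin oil (6 mg/mL), 0.1 mL injected into the left hind paw. Drug given orally 1 h before adjuvant, then for 21 consecutive days; controls received methyl cellulose. Left (1°) and right (2°) hind paw volumes were measured by plethysmograph.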

Rattus norvegicus [17] = experiment: Compound was tested in vivo for antiinflammatory activity against chronic adjuvant arthritic rat by prophylactic inhibition 2 degree paw after peroral administration of 36 mg/kg of dose; assay type: functional
Rattus norvegicus [18] = experiment: Compound was tested in vivo for antiinflammatory activity against chronic adjuvant arthritic rat by therapeutic inhibition 2 degree paw after peroral administration of 36 mg/kg of dose; settings: route oral
Rattus norvegicus [19] = experiment: Compound was tested in vivo for antiinflammatory activity against chronic adjuvant arthritic rat by therapeutic inhibition 1 degree paw after peroral administration of 9 mg/kg of dose; assay type: functional; settings: route oral
Rattus norvegicus [20] = experiment: Compound was tested in vivo for antiinflammatory activity against chronic adjuvant arthritic rat by therapeutic inhibition 2 degree paw. Relative potency with respect to (8-Benzyl-5-hydroxy-1,3-dimethyl-6-propyl-1H,8H-1,3,4b,8,9-pentaaza-fluorene-2; assay type: functional
[21] = molecular target: Cyclooxygenase (Rattus norvegicus) (UniProt P35355+Q63921); experiment: In vitro inhibitory activity against Prostaglandin G/H synthase in rat neutrophils at a dose of 50 uM
Rattus norvegicus [22] = species on record: Rattus norvegicus; experiment: Delayed Type hypersensitivity (DTH) is measured by increase in ear thickness 24 hours after antigen injection into pinna; assay type: functional
Rattus norvegicus [23] = species on record: Rattus norvegicus; experiment: Antiinflammatory activity by immune response to collagen II antigen in rats antibody titer was determined by passive hemagglutinination; assay type: functional
Summary of the method: (§4)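 In rats with bovine type II collagen/incomplete Freund's adjuvant arthritis, the antibody response to collagen II was titred by passive hemagglutination. The delayed-type hypersensitivity component, ear thickness 24 h after intrapinna antigen, was read at day 21.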

Rattus norvegicus [24] = experiment: Compound was tested in vivo for antiinflammatory activity against chronic adjuvant arthritic rat by prophylactic inhibition 1 degree paw after peroral administration of 18 mg/kg of dose; assay type: functional
Summary of the method: as §3

Rattus norvegicus [25] = species on record: Rattus norvegicus; experiment: Compound was tested for antiinflammatory activity against collagen II arthritis in rats,; assay type: functional
Summary of the method: as §2

Rattus norvegicus [26] = species on record: Rattus norvegicus; experiment: compound was tested for antiinflammatory activity against collagen II arthritis in rats,; assay type: functional
Summary of the method: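 Arthritis induced in rats by injection of bovine articular cartilage type II collagen (dissolved in 0.01 M AcOH, dialysed against saline) mixed 1:1 with incomplete Freund's adjuvant. Paw inflammation checked weekly for 7 weeks. Inhibition = [Δpaw vol(collagen) − Δpaw vol(collagen + drug)]/[Δpaw vol(collagen) − Δpaw vol(ICFA control)] × 100. Bone damage scored by lateral-projection radiography; p ≤ 0.05 by Student's t-test.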

Rattus norvegicus [27] = species on record: Rattus norvegicus; experiment: Compound was tested for antiinflammatory activity by immune response to collagen II antigen in rats, antibody titer was determined by passive hemagglutinination; assay type: functional
Summary of the method: as §4

Rattus norvegicus [28] = experiment: Compound was tested for intestinal ulcerogenic effect in rats at a dose of 10 mg/kg; assay type: functional
Summary of the method: (§5)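 Normal fed rats were gavaged once daily for three consecutive days at 10–300 mg/kg and killed 24 h after the last dose. Intestines were examined for ulcers, recording incidence per group of 8 and a lesion score (±SE).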

Rattus norvegicus [29] = species on record: Rattus norvegicus; experiment: Compound was tested for gastric Ulcerogenic effect in rats, activity expressed as lesion length
Rattus norvegicus [30] = species on record: Rattus norvegicus; experiment: Compound was tested for intestinal Ulcerogenic effect in rats, activity expressed as ulcer incidence; assay type: functional
Summary of the method: as §5

Rattus norvegicus [31] = species on record: Rattus norvegicus; experiment: Compound was tested for intestinal Ulcerogenic effect in rats, activity expressed as lesion score; assay type: functional
Summary of the method: as §5

Rattus norvegicus [32] = species on record: Rattus norvegicus; experiment: compound was tested for antiinflammatory activity by immune response to collagen II antigen in rats, antibody titer was determined by passive hemagglutinination; assay type: functional, organism-based
Summary of the method: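 Rats immunized with bovine type II collagen in incomplete Freund's adjuvant, with drug given alongside. Antibody titer to collagen II measured by passive hemagglutination; p ≤ 0.05 by Student's t-test.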

CCCCc1c(O)n(Cc2ccc(F)cc2)c2nc3c(c(=O)n(C)c(=O)n3C)n2c1=O gave an inhibition in vivo at 36 mg/kg (Rattus norvegicus [1]) of 74%, an inhibition in vivo at 9 mg/kg (Rattus norvegicus [2]) of 28% and a Relative potency (Rattus norvegicus [3]) of 3.8. For the same compound, the inhibition in vivo at 18 mg/kg (Rattus norvegicus [4]) was 70%, the inhibition in vivo at 9 mg/kg (Rattus norvegicus [5]) was 59% and the Inhibition (Rattus norvegicus [6]) was 27%. It also gave an inhibition in vivo at 36 mg/kg (Rattus norvegicus [7]) of 74%.
For CCCc1c(O)n(Cc2ccccc2)c2nc3c(c(=O)n(C)c(=O)n3C)n2c1=O, the Inhibition (Rattus norvegicus [8]) was 37.5%, the inhibition [9] was 0% and 5% and the inhibition in vivo at 36 mg/kg (Rattus norvegicus [10]; po) was 59%. It also gave a Positive (Rattus norvegicus [11]) of 26.7%, an Inhibition (Rattus norvegicus [12]) of 64% and an Inhibition (Rattus norvegicus [13]) of 9.6%. It also gave a Positive (Rattus norvegicus [14]) of 26.7%, an inhibition in vivo at 9 mg/kg (Rattus norvegicus [2]) of 16% and a Relative potency (Rattus norvegicus [3]) of 1. It also gave an inhibition in vivo at 9 mg/kg (Rattus norvegicus [15]) of 15%, an inhibition in vivo at 18 mg/kg (Rattus norvegicus [16]) of 52% and an inhibition in vivo at 36 mg/kg (Rattus norvegicus [17]; po) of 78%. For the same compound, the inhibition in vivo at 9 mg/kg (Rattus norvegicus [5]) was 38%, the Inhibition (Rattus norvegicus [18]) was 77% and the Inhibition (Rattus norvegicus [6]) was 33%. For the same compound, the inhibition in vivo at 9 mg/kg (Rattus norvegicus [19]) was 17%, the Relative potency (Rattus norvegicus [20]) was 1 and the inhibition [21] was 43%. For the same compound, the DTH (Rattus norvegicus [22]) was 0.0464 mm, the Antibody titer (Rattus norvegicus [23]) was 9.2 and the inhibition in vivo at 18 mg/kg (Rattus norvegicus [24]; Rattus norvegicus, po) was 41%. For the same compound, the Inhibition (Rattus norvegicus [24]; route oral, 18 mg/kg) was 41%.
For CCCCc1c(O)n(Cc2ccccc2)c2nc3c(c(=O)n(C)c(=O)n3C)n2c1=O, the inhibition in vivo at 36 mg/kg (Rattus norvegicus [1]) was 52%, the inhibition in vivo at 9 mg/kg (Rattus norvegicus [2]) was 17% and the Relative potency (Rattus norvegicus [3]) was 2.1. It also gave an inhibition in vivo at 18 mg/kg (Rattus norvegicus [4]) of 64%, an inhibition in vivo at 9 mg/kg (Rattus norvegicus [5]) of 55% and an Inhibition (Rattus norvegicus [6]) of 48%. For the same compound, the inhibition in vivo at 36 mg/kg (Rattus norvegicus [7]) was 79%.
With CC(C)(S)[C@@H](N)C(=O)O [PENICILLAMINE] the Inhibition (Rattus norvegicus [8]) was 42.6%, the Inhibition (Rattus norvegicus [13]) was 36% and the Positive (Rattus norvegicus [25]) was 31.5%. The Positive (Rattus norvegicus [26]) was 31.3%, the Antibody titer (Rattus norvegicus [27]) was 10.7 and the DTH (Rattus norvegicus [22]) was 0.0538 mm.
For COc1ccc2c(c1)c(CC(=O)O)c(C)n2C(=O)c1ccc(Cl)cc1 [INDOMETHACIN], the Ulcer incidence (Rattus norvegicus [28]) was 8 number/group, the Length (Rattus norvegicus [29]) was 5 mm rat-1 and the Ulcer incidence (Rattus norvegicus [30]) was 8 number/group. The Lesion length (Rattus norvegicus [31]) was 4.2 mm rat-1.
In the case of AURANOFIN, the Antibody titer (Rattus norvegicus [32]) is reported as 12.9 log-2, the Positive (Rattus norvegicus [26]) is reported as 43.7% and 43.8% and the DTH (Rattus norvegicus [22]) is reported as 0.0445 mM.
Cn1c(=O)c2c(nc3n(Cc4ccccc4)c(O)c(CC=C4CCCCC4)c(=O)n23)n(C)c1=O was tested, and the inhibition [9] was 10% and 9%, the inhibition in vivo at 36 mg/kg (Rattus norvegicus [10]; route oral) was 6% and the inhibition in vivo at 36 mg/kg (Rattus norvegicus [17]; route oral) was 39%. The Inhibition (Rattus norvegicus [6]) was 7% and the inhibition [21] was 0%.
